Assays:
Trypanosoma cruzi [1] = assay: Antitrypanosomal activity against extracellular Trypanosoma cruzi Tulahuen clone C4; type: functional, organism-based
Trypanosoma cruzi [2] = assay: Antitrypanosomal activity against intracellular Trypanosoma cruzi Tulahuen clone C4 assessed as cleavage of […]; type: functional, organism-based
How it was run: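 Transgenic T. cruzi (Tulahuen strain, clone C4) expressing β-galactosidase were exposed to added compound. Growth of the intracellular form was read as cleavage of chlorophenol red-β-D-galactoside (CPRG) at 570 nm.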

Vero = assay: Cytotoxicity against african green monkey Vero cells after 4 hrs by MTT assay; type: cell-based; conditions: Chlorocebus sabaeus
How it was run: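 Adherent Vero cells were treated with compound and incubated 4 h at 37°. Viability was read from MTT reduction in an ELISA reader at 570 nm.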

SMILES | IC50 (Trypanosoma cruzi [1]) | IC50 (Trypanosoma cruzi [2]) | IC50 (Vero)
C[C@]1(CO)CCC[C@]2(C)[C@H]3CC(=O)[C@@]4(C)[C@@H]([C@@H]3CC[C@@H]12)[C@@H]4CO | – | – | 433 µM
C=CC1=C(C)[C@@H]2CC(=O)[C@H]3[C@](C)(COC(C)=O)CCC[C@]3(C)[C@H]2CC1 | 17.7 µM | 79.1 µM | 238 µM
CC(=O)OC[C@]1(C)CCC[C@]2(C)[C@H]3CCC(C=O)=C(C)[C@@H]3CC(=O)[C@@H]12 | 40.4 µM | 61.4 µM | 416 µM
C=C[C@@]1(O)CC[C@H]2[C@@H](C[C@@H](O)[C@H]3[C@](C)(COC(C)=O)CCC[C@]23C)C1=C | 16 µM | – | –
CO[C@@]12C[C@H]3[C@@H]([C@@H](O)[C@@H](OC(C)=O)[C@H]4[C@](C)(COC(C)=O)CCC[C@]34C)[C@@H](C)C1=CC(=O)O2 [CHAGRESLACTONE] | 75 µM | – | 225 µM
C=CC1=C(CO)[C@@H]2C[C@@H](O)[C@H]3[C@](C)(COC(C)=O)CCC[C@]3(C)[C@H]2CC1 [CHAGRESNOL] | 38.8 µM | 76 µM | 156 µM
CC(=O)OC[C@H]1[C@@H]2[C@@H]3CC[C@H]4[C@@](C)(CO)CCC[C@]4(C)[C@H]3CC(=O)[C@@]21C [CHAGRESNONE] | 56.9 µM | 95.5 µM | 448 µM

Continued, in another order:

IC50 (Trypanosoma cruzi [1]) | IC50 (Trypanosoma cruzi [2]) | SMILES | IC50 (Vero)
48 µM | – | C=CC1=C(C)[C@@H]2CC[C@H]3[C@](C)(CO)CCC[C@]3(C)[C@H]2CC1 | –
56.7 µM | 76.5 µM | C=CC1=C(C)[C@@H]2C[C@@H](OC(C)=O)[C@H]3[C@](C)(CO)CCC[C@]3(C)[C@H]2CC1 | 178 µM
– | 16 µM | C=CC1=C(C)[C@@H]2C[C@@H](O)[C@H]3[C@](C)(CO)CCC[C@]3(C)[C@H]2CC1 | –
11 µM | – | C=CC1=C(C)[C@@H]2C[C@@H](O)[C@H]3[C@](C)(COC(C)=O)CCC[C@]3(C)[C@H]2CC1 | –

Reference: ChEMBL document CHEMBL1148923, “Novel cassane and cleistanthane diterpenes from Myrospermum frutescens: absolute stereochemistry of the cassane diterpene series” (J Nat Prod, 2004)
